Measurements taken from ChEMBL document CHEMBL4325893, “Synthesis and antibacterial profiles of targeted triclosan derivatives” (2019).
≈ marks a conversion by molar mass, not a printed value.

Tests used:
Serratia marcescens = test: Antibacterial activity against Serratia marcescens OCC 217 after 18 hrs; format: functional; settings: OCC 217, 18 h
Method in brief: (§1)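 Broth microdilution in Nutrient Broth No. 2; stocks in ethanol diluted to 0.01–128 µg/ml (triclosan) or 0.25–256 µg/ml (glycosides). Overnight 37 °C NB2 cultures diluted 1 in 10^4 in saline and added to the dilutions. Incubation at 37 °C with agitation, OD read every 15 min; MIC is the lowest concentration preventing any OD rise after 18 h.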

Staphylococcus aureus [1] = test: Antibacterial activity against Staphylococcus aureus ATCC 6538 after 18 hrs; format: functional; settings: ATCC 6538, 18 h; method in brief: as §1
[2] = test system: Staphylococcus epidermidis; test: Antibacterial activity against Staphylococcus epidermidis ATCC 12228 after 18 hrs; format: functional; settings: ATCC 12228, 18 h; method in brief: as §1
Staphylococcus aureus [3] = test: Antibacterial activity against Staphylococcus aureus ATCC 9144 after 18 hrs; format: functional; settings: ATCC 9144, 18 h; method in brief: as §1
Aeromonas hydrophila = test: Antibacterial activity against Aeromonas hydrophila OCC 778 after 18 hrs; format: functional; settings: OCC 778, 18 h; method in brief: as §1
Salmonella typhimurium = test: Antibacterial activity against Salmonella enterica subspecies enterica serotype typhimurium ATCC 14028 after 18 hrs; format: functional, Salmonella enterica subsp. enterica serovar Typhimurium; settings: ATCC 14028, 18 h; method in brief: as §1
[4] = Antibacterial activity against Enterobacter cloacae ATCC 13047 after 18 hrs; format: functional, Enterobacter cloacae subsp. cloacae; settings: ATCC 13047, 18 h; method in brief: as §1
Escherichia coli [5] = test: Antibacterial activity against Escherichia coli OCC 122 after 18 hrs; format: functional; settings: OCC 122, 18 h; method in brief: as §1
Proteus mirabilis = test: Antibacterial activity against Proteus mirabilis ATCC 12453 after 18 hrs; format: functional; settings: ATCC 12453, 18 h; method in brief: as §1
Enterococcus faecalis [6] = test: Antibacterial activity against Enterococcus faecalis ATCC 33186 after 18 hrs; format: functional; settings: ATCC 33186, 18 h; method in brief: as §1
[7] = Antibacterial activity against Salmonella enterica subspecies enterica serotype Dublin OCC 627 after 18 hrs; format: functional, Salmonella enterica subsp. enterica serovar Dublin; settings: OCC 627, 18 h; method in brief: as §1
[8] = Antibacterial activity against Salmonella enterica subspecies enterica serotype Virchow NCTC 5742 after 18 hrs; format: functional, Salmonella enterica subsp. enterica serovar Virchow; settings: NCTC 5742, 18 h; method in brief: as §1
Cronobacter sakazakii = test: Antibacterial activity against Cronobacter sakazakii 29544 after 18 hrs; format: functional; settings: Cronobacter sakazakii, 29544, 18 h; method in brief: as §1
Escherichia coli [9] = test: Antibacterial activity against Escherichia coli ATCC 10536 after 18 hrs; format: functional; settings: ATCC 10536, 18 h; method in brief: as §1
Streptococcus agalactiae = test: Antibacterial activity against Streptococcus agalactiae OCC 182 after 18 hrs; format: functional; settings: OCC 182, 18 h
Method in brief: (§2)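 Broth microdilution in Nutrient Broth No. 2. Ethanol stocks were diluted in broth to 0.01–128 µg/ml for triclosan and 0.25–256 µg/ml for glycosides. Overnight 37°C NB2 cultures were diluted 1 in 10^4 in saline and added to the wells. Plates were incubated at 37°C with OD read every 15 min after agitation. MIC was the lowest concentration giving no OD increase at 18 h.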

[10] = test system: Salmonella enterica subsp. enterica serovar Abony; test: Antibacterial activity against Salmonella enterica subspecies enterica serotype Abony NCTC 6017 after 18 hrs; format: functional; settings: NCTC 6017, 18 h; method in brief: as §1
Escherichia coli [11] = test: Antibacterial activity against Escherichia coli NCTC 13216 after 18 hrs; format: functional; settings: NCTC 13216, 18 h; method in brief: as §1
Enterococcus faecalis [12] = test: Antibacterial activity against Enterococcus faecalis ATCC 29212 after 18 hrs; format: functional; settings: ATCC 29212, 18 h; method in brief: as §1
[13] = Antibacterial activity against Salmonella enterica subspecies enterica serotype Indiana OCC 597 after 18 hrs; format: functional, Salmonella enterica subsp. enterica serovar Indiana; settings: OCC 597, 18 h; method in brief: as §1
Staphylococcus aureus [14] = test: Antibacterial activity against Staphylococcus aureus ATCC 25923 after 18 hrs; format: functional; settings: ATCC 25923, 18 h; method in brief: as §1
Proteus vulgaris = test: Antibacterial activity against Proteus vulgaris OCC 195 after 18 hrs; format: functional; settings: OCC 195, 18 h; method in brief: as §1
[15] = test system: Staphylococcus saprophyticus; test: Antibacterial activity against Staphylococcus saprophyticus ATCC 15305 after 18 hrs; format: functional; settings: ATCC 15305, 18 h; method in brief: as §2
Streptococcus pyogenes = test: Antibacterial activity against Streptococcus pyogenes ATCC 19615 after 18 hrs; format: functional; settings: ATCC 19615, 18 h; method in brief: as §2
Pseudomonas aeruginosa = test: Antibacterial activity against Pseudomonas aeruginosa ATCC 27853 after 18 hrs; format: functional; settings: ATCC 27853, 18 h; method in brief: as §1
Klebsiella pneumoniae [16] = test: Antibacterial activity against Klebsiella pneumoniae ATCC 13883 after 18 hrs; format: functional; settings: ATCC 13883, 18 h; method in brief: as §1
Escherichia coli [17] = test: Antibacterial activity against Escherichia coli ATCC 8739 after 18 hrs; format: functional; settings: ATCC 8739, 18 h; method in brief: as §1
Klebsiella pneumoniae [18] = test: Antibacterial activity against Klebsiella pneumoniae ATCC 10031 after 18 hrs; format: functional; settings: ATCC 10031, 18 h; method in brief: as §1
Klebsiella aerogenes = test: Antibacterial activity against Klebsiella aerogenes NCTC 8167 after 18 hrs; format: functional; settings: NCTC 8167, 18 h; method in brief: as §1

OC[C@H]1O[C@@H](Oc2cc(Cl)ccc2Oc2ccc(Cl)cc2Cl)[C@H](O)[C@@H](O)[C@H]1O
MIC (Serratia marcescens): > 256 µg/mL
MIC (Staphylococcus aureus [1]): 0.5 µg/mL (≈ 1.11 µM)
MIC [2]: 0.5 µg/mL (≈ 1.11 µM)
MIC (Staphylococcus aureus [3]): 0.5 µg/mL (≈ 1.11 µM)
MIC (Aeromonas hydrophila): 256 µg/mL (≈ 567 µM)
MIC (Salmonella typhimurium): 2 to 16 µg/mL (≈ 4.43 to 35.4 µM)
MIC [4]: 0.5 µg/mL (≈ 1.11 µM)
MIC (Escherichia coli [5]): 0.5 to 32 µg/mL (≈ 1.11 to 70.8 µM)
MIC (Proteus mirabilis): 4 µg/mL (≈ 8.86 µM)
MIC (Enterococcus faecalis [6]): 128 µg/mL (≈ 283 µM)
MIC [7]: 2 to 16 µg/mL (≈ 4.43 to 35.4 µM)
MIC [8]: 2 to 16 µg/mL (≈ 4.43 to 35.4 µM)
MIC (Cronobacter sakazakii): 8 µg/mL (≈ 17.7 µM)
MIC (Escherichia coli [9]): 0.5 to 32 µg/mL (≈ 1.11 to 70.8 µM)
MIC (Streptococcus agalactiae): 256 µg/mL (≈ 567 µM)
MIC [10]: 2 to 16 µg/mL (≈ 4.43 to 35.4 µM)
MIC (Escherichia coli [11]): 0.5 to 32 µg/mL (≈ 1.11 to 70.8 µM)
MIC (Enterococcus faecalis [12]): 128 µg/mL (≈ 283 µM)
MIC [13]: 2 to 16 µg/mL (≈ 4.43 to 35.4 µM)
MIC (Staphylococcus aureus [14]): 0.5 µg/mL (≈ 1.11 µM)
MIC (Proteus vulgaris): 8 µg/mL (≈ 17.7 µM)
MIC [15]: 8 µg/mL (≈ 17.7 µM)
MIC (Streptococcus pyogenes): 128 µg/mL (≈ 283 µM)
MIC (Pseudomonas aeruginosa): > 256 µg/mL
MIC (Klebsiella pneumoniae [16]): 0.5 µg/mL (≈ 1.11 µM)
MIC (Escherichia coli [17]): 0.5 to 32 µg/mL (≈ 1.11 to 70.8 µM)
MIC (Klebsiella pneumoniae [18]): 0.5 µg/mL (≈ 1.11 µM)
MIC (Klebsiella aerogenes): 4 µg/mL (≈ 8.86 µM)
